According to ChEMBL document CHEMBL4725333, “Carbazole-based fluorescent probes for G-quadruplex DNA targeting with superior selectivity and low cytotoxicity” (Bioorg Med Chem, 2020):
pIC50: −log10 of the molar value. Activity calls are given as the source filed them. The calls are words filed in the database; no cut-off is given here.

Columns and labels:
Quadruplex DNA [1] = experiment: Effect on topology of human c-myc G-quadruplex DNA assessed as change in conformation at 245 nm at DNA to compound ratio of 1:1 by circular dichroism spectroscopy; assay type: nucleic-acid assay
Outline: (§1)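 CD titration of c-myc G-quadruplex DNA (5 µM) with 0–2 equivalents of probe, in 10 mM Tris-HCl, 60 mM KCl, pH 7.4.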

Quadruplex DNA [2] = experiment: Binding affinity to human c-myc G-quadruplex DNA with TTG AGGG TGGGT AGGGT GGGT AAATA flanking loops assessed as relative fluorescence intensity at 1 uM measured at pH 7.4 by fluorescent titration; assay type: nucleic-acid assay
Quadruplex DNA [3] = experiment: Binding affinity to G-quadruplex DNA in human HCCC9810 cells increase in fluorescence intensity at 20 uM by confocal fluorescence microscopy; assay type: cell-based
Outline: (§2)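 Live HCCC-9810 cells stained 0.5 h with probe at 20 µM together with DAPI (5 mg/mL) as nuclear counterstain. Imaged by confocal fluorescence microscopy. Intracellular location is assigned from co-staining with DAPI, and uptake is judged from fluorescence intensity within the cells.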

Quadruplex DNA [4] = experiment: Induction of stabilization of human c-myc G-quadruplex assessed inhibition of Taq polymerase mediated DNA polymerization at high concentration upto 20 uM by PCR-stop assay; assay type: nucleic-acid assay; details: dose microM <=20
Outline: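 PCR-stop assay. Probe (0–20 µM) was added to 1x PCR buffer containing 10 pmol c-myc template, 10 pmol c-myc rev primer, 0.2 mM dNTPs and 1.5 units Taq polymerase. Products were resolved on 15% non-denaturing polyacrylamide gels in 1× TBE. A mutant c-myc oligomer unable to fold served as control.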

Quadruplex DNA [5] = experiment: Binding affinity to human c-myc G-quadruplex DNA with TTG AGGG TGGGT AATGGGT GGGT AAA flanking loops assessed as relative fluorescence intensity at 1 uM measured at pH 7.4 by fluorescent titration; assay type: nucleic-acid assay
Quadruplex DNA [6] = experiment: Binding affinity to human c-myc G-quadruplex DNA assessed as increase in fluorescence in presence of BSA/HSA at 1 uM by fluorescence titration analysis; assay type: nucleic-acid assay
Outline: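 Probe fluorescence followed with increasing BSA or HSA as interfering proteins, in the same Tris-HCl/KCl pH 7.4 titration system.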

[7] = Cytotoxicity against human HCCC9810 cells assessed as reduction in cell viability incubated for 72 hr by CCK8 assay; assay type: cell-based; details: HCCC9810, 72 h
Outline: (§3)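 HCCC-9810, RBE and 293T cells exposed to probe at 0–100 µM for 72 h. Viable cells quantified by CCK-8 assay.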

Quadruplex DNA [8] = experiment: Binding affinity to human c-myc G-quadruplex DNA with 22-aminopurine substitution assessed as fluorescence intensity in presence of hemin; assay type: nucleic-acid assay
Outline: (§4)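 2-aminopurine-labelled c-myc G-quadruplex DNA held at 2 µM in 10 mM Tris-HCl, pH 7.4, 60 mM KCl. Probe or hemin added gradually, and 2-Ap fluorescence intensity monitored.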

Quadruplex DNA [9] = experiment: Binding affinity to human c-myc G-quadruplex DNA with 22-aminopurine substitution assessed as fluorescence intensity; assay type: nucleic-acid assay; outline: as §4
Quadruplex DNA [10] = experiment: Competitive binding affinity to human c-myc G-quadruplex DNA assessed as increase in fluorescence in presence of ssDNA and dsDNA at 1 uM by fluorescence titration analysis; assay type: nucleic-acid assay
Outline: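 Competition titration: probe at 1 µM with 20 µM ds26 duplex DNA, then stepwise addition of c-myc G-quadruplex DNA, in 10 mM Tris-HCl, 60 mM KCl, pH 7.4. Read-out was fluorescence emission.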

Quadruplex DNA [11] = experiment: Binding affinity to human c-myc G-quadruplex DNA with 13-aminopurine substitution assessed as fluorescence intensity in presence of hemin; assay type: nucleic-acid assay; outline: as §4
Quadruplex DNA [12] = experiment: Binding affinity to human c-myc G-quadruplex DNA assessed as increase in fluorescence in presence of c-myc at 1 uM by fluorescence titration analysis; assay type: nucleic-acid assay
Outline: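 Probe at 1 µM in 10 mM Tris-HCl, 60 mM KCl, pH 7.4, titrated stepwise with c-myc G-quadruplex DNA (0–3 µM). Emission monitored near 545–547 nm, and F/F₀ of integral fluorescence fitted to an independent-site model. Linear range 0–0.8 µM DNA; detection limit from LOD = 3σ/k.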

Quadruplex DNA [13] = experiment: Binding affinity to human c-myc G-quadruplex DNA in Tris Hcl buffer assessed as increase in fluorescence intensity at 545 nm at 0 to 0.8 uM measured at pH 7.4 by fluorescence emission analysis; details: dose microM 0-0.8
Quadruplex DNA [14] = experiment: Binding affinity to human c-myc G-quadruplex DNA with TTG AGGG TAAGGGT AGGGT GGGT AAA flanking loops assessed as relative fluorescence intensity at 1 uM measured at pH 7.4 by fluorescent titration; assay type: nucleic-acid assay
Quadruplex DNA [15] = experiment: Binding affinity to human c-myc G-quadruplex DNA with 4-aminopurine substitution assessed as fluorescence intensity; assay type: nucleic-acid assay; outline: as §4
Quadruplex DNA [16] = experiment: Binding affinity to human c-myc G-quadruplex DNA assessed as displacement of fluorescent labelled compound by measuring decrease in emission in presence of hemin by FID assay; assay type: nucleic-acid assay
Quadruplex DNA [17] = experiment: Binding affinity to human c-myc G-quadruplex DNA with TTG AATGGG TGGGT AGGGT GGGT AAA flanking loops assessed as relative fluorescence intensity at 1 uM measured at pH 7.4 by fluorescent titration; assay type: nucleic-acid assay
Quadruplex DNA [18] = experiment: Inhibition of hemin binding to human c-myc G4 quadruplex DNA by measuring peroxidase activity within 30 at 415 nm by G4/hemin peroxidase inhibition assay; assay type: nucleic-acid assay
Outline: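 G4/hemin peroxidase assay in 10 mM Tris-HCl, 60 mM KCl, pH 7.4, with c-myc 0.4 µM, hemin 0.8 µM, ABTS²⁻ 0.18 mM and H₂O₂ 0.06 mM, across varied probe concentrations. Oxidized ABTS product followed by absorbance at 415 nm over 30 min.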

Quadruplex DNA [19] = experiment: Binding affinity to human c-myc G-quadruplex DNA with AGGG TGGGT AGGGT GGGT AAA flanking loops assessed as relative fluorescence intensity at 1 uM measured at pH 7.4 by fluorescent titration; assay type: nucleic-acid assay
Quadruplex DNA [20] = experiment: Binding affinity to G-quadruplex DNA in human HCCC9810 cells increase in fluorescence intensity in cytoplasm at 20 uM by confocal fluorescence microscopy; assay type: cell-based; outline: as §2
Quadruplex DNA [21] = experiment: Binding affinity to human c-myc G-quadruplex DNA in Tris Hcl buffer assessed as fluorescence lifetime of compound at 400 nm at pH 7.4 by fluorescence emission analysis (Rvb (absence of c-myc G-quadruplex DNA ) = 0.513 ns); assay type: nucleic-acid assay
Quadruplex DNA [22] = experiment: Binding affinity to human c-myc G-quadruplex DNA with 4-aminopurine substitution assessed as fluorescence intensity in presence of hemin; assay type: nucleic-acid assay; outline: as §4
Quadruplex DNA [23] = experiment: Binding affinity to human c-myc G-quadruplex DNA with TTGA GGG T GGG TA GGG T GGG TAAA flanking loops assessed as relative fluorescence intensity at 1 uM measured at pH 7.4 by fluorescent titration; assay type: nucleic-acid assay
Quadruplex DNA [24] = experiment: Binding affinity to human c-myc G-quadruplex DNA with 13-aminopurine substitution assessed as fluorescence intensity; assay type: nucleic-acid assay; outline: as §4
Quadruplex DNA [25] = experiment: Effect on topology of human c-myc G-quadruplex DNA assessed as change in conformation at 265 nm by circular dichroism spectroscopy
Quadruplex DNA [26] = experiment: Binding affinity to human c-myc G-quadruplex DNA with TTG AGGG TGGGT AGGGT GGGT flanking loops assessed as relative fluorescence intensity at 1 uM measured at pH 7.4 by fluorescent titration; assay type: nucleic-acid assay
[27] = Cytotoxicity against human RBE cells assessed as reduction in cell viability incubated for 72 hr by CCK8 assay; assay type: cell-based; outline: as §3
Quadruplex DNA [28] = experiment: Binding affinity to human c-myc G-quadruplex DNA with TTG AGGG TGGGT AGGGT ATGGGT AAA flanking loops assessed as relative fluorescence intensity at 1 uM measured at pH 7.4 by fluorescent titration; assay type: nucleic-acid assay
Quadruplex DNA [29] = experiment: Binding affinity to human c-myc G-quadruplex DNA uM by circular dichroism spectroscopy; assay type: nucleic-acid assay; outline: as §1
HEK-293T = experiment: Cytotoxicity against human 293T cells assessed as reduction in cell viability incubated for 72 hr by CCK8 assay; assay type: cell-based; outline: as §3

## COCCOCCOCCn1c2ccccc2c2cc(/C=C/c3cccc[n+]3C)ccc21.[I-]
Quadruplex DNA [1]
  Activity: inactive
Quadruplex DNA [2]
  Flu intensity: 852
Quadruplex DNA [3]
  Activity: Active
Quadruplex DNA [4]
  Activity: Active
Quadruplex DNA [5]
  Flu intensity: 632
Quadruplex DNA [6]
  Activity: Active
[7]
  pIC50: < 4.40
Quadruplex DNA [8]
  Activity: inactive
Quadruplex DNA [9]
  Activity: Active
Quadruplex DNA [10]
  Activity: Active
Quadruplex DNA [11]
  Activity: inactive
Quadruplex DNA [12]
  Activity: Active
Quadruplex DNA [13]
  Activity: Active
Quadruplex DNA [14]
  Flu intensity: 910
Quadruplex DNA [15]
  Activity: Active
Quadruplex DNA [16]
  Activity: inactive
Quadruplex DNA [17]
  Flu intensity: 702
Quadruplex DNA [18]
  Activity: inactive
Quadruplex DNA [19]
  Flu intensity: 846
Quadruplex DNA [20]
  Activity: Active
Quadruplex DNA [21]
  Time: 3.87 nanoseconds
Quadruplex DNA [22]
  Activity: inactive
Quadruplex DNA [23]
  Flu intensity: 695
Quadruplex DNA [24]
  Activity: Active
Quadruplex DNA [25]
  Activity: inactive
Quadruplex DNA [26]
  Flu intensity: 861
[27]
  pIC50: < 4.40
Quadruplex DNA [28]
  Flu intensity: 570
Quadruplex DNA [29]
  Activity: Active
HEK-293T
  pIC50: 4.40
